Consider 13 compounds from ChEMBL document CHEMBL1128218, “New alpha-thiol dipeptide dual inhibitors of angiotensin-I converting enzyme and neutral endopeptidase EC 3.4.24.11” (J Med Chem, 1995).

In general, IC50 refers to the point on the concentration scale where inhibition reaches its midpoint. The term inhibition denotes the change of the read-out against control, counted positive when it falls. A higher inhibition goes with strong suppression.

The target of assay [1] is T1, Angiotensin-converting enzyme (Oryctolagus cuniculus, UniProt P12822).
T1 sequence (P12822 whole entry): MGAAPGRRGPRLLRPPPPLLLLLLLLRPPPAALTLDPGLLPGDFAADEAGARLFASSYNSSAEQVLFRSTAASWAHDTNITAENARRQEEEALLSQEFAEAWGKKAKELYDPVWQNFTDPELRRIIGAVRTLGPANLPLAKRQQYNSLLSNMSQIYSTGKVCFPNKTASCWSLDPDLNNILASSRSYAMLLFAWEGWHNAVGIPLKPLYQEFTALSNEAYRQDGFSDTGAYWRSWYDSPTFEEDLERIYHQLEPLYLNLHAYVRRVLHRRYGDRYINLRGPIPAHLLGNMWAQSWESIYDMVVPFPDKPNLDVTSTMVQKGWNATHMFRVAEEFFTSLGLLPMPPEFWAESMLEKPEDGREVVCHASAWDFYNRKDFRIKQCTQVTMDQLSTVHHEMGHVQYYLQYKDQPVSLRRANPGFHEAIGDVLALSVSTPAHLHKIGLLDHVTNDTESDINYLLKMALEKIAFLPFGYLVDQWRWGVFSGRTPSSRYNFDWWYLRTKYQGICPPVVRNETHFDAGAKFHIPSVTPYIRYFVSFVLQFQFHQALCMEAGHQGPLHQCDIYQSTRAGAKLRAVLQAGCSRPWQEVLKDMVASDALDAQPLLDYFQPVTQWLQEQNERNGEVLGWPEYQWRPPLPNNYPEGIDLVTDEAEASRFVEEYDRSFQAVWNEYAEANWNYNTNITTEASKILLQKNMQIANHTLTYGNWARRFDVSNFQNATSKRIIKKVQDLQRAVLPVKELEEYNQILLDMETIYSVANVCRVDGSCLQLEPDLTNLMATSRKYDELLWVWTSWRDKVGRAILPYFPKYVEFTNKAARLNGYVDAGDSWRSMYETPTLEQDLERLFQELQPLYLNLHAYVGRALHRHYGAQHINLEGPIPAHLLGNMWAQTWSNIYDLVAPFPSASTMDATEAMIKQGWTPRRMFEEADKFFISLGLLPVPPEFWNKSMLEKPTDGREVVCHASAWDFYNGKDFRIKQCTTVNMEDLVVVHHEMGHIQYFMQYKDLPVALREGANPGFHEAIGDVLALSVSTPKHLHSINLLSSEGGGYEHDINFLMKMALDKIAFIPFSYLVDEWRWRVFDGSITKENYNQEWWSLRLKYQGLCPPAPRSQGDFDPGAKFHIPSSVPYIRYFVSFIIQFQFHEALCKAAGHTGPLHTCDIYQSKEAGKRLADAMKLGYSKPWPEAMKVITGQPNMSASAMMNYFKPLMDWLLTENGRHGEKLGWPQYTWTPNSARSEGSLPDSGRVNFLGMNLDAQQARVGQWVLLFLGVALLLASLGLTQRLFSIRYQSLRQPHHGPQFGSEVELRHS
Nature of the assay: Evaluation of in vitro inhibitory activity against Angiotensin I converting enzyme. The gist of the method: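 Rabbit lung ACE in 300 mM NaCl, 100 mM KH2PO4 (pH 8.3). Enzyme and drug mixed, then hippurylhistidylleucine (2 mg/mL stock) added and incubated 75 min at room temperature. Stopped with 1 N NaOH, o-phthalaldehyde added for 10 min at 25 °C, acidified with HCl, OD read at 360 nm.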

For assay [2], the target named is T2, Angiotensin-converting enzyme (Rattus norvegicus) (UniProt P47820).
T2 sequence (whole entry): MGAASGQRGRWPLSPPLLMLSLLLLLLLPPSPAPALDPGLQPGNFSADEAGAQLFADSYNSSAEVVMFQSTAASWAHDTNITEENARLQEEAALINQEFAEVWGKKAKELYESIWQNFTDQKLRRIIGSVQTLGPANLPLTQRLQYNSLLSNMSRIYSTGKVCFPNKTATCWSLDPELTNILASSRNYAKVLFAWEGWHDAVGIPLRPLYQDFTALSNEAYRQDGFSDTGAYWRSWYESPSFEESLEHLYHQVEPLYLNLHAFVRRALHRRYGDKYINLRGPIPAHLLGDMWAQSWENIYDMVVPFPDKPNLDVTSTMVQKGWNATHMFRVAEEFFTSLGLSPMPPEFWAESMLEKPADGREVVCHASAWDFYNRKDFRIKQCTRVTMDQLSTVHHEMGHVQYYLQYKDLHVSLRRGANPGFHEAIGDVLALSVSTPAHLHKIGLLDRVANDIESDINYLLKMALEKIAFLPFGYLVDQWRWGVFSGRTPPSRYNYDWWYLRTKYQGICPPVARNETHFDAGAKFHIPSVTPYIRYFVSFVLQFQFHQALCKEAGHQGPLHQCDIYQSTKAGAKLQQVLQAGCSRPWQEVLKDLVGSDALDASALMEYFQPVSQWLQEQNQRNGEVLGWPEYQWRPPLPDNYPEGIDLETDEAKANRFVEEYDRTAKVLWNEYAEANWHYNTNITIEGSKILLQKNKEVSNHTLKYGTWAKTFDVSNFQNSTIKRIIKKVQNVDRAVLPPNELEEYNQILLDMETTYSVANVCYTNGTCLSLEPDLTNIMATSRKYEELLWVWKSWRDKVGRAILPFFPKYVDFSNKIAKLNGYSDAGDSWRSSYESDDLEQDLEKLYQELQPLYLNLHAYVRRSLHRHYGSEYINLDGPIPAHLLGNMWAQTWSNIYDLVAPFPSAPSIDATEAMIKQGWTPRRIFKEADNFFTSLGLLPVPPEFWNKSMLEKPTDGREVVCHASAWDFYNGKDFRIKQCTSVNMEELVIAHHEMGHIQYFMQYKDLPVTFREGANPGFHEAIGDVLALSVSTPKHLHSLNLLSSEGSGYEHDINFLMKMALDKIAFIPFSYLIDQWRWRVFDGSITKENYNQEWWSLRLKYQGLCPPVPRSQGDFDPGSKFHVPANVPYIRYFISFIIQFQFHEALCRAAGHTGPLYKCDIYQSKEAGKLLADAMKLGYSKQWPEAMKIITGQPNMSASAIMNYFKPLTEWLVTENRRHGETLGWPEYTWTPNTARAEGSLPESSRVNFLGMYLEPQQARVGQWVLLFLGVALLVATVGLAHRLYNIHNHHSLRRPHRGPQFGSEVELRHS
As to the kind of experiment: Evaluation of plasma inhibition of Angiotensin I converting enzyme activity in conscious rat 6 hours after intravenous administration at a dose of 10 mg/kg. It is filed as functional, organism-based. Set-up: dose 10 mg/kg. The gist of the method:
(§1)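 Male conscious normotensive Sprague-Dawley rats (275-390 g) fitted the day before with femoral arterial and venous catheters under methohexital anesthesia. Three angiotensin-I challenges (300 ng/kg iv) given as baseline. Compound given iv, ia or po (12.3 mg/kg po dose in 3% cornstarch at 1 mg/mL), then AI challenges repeated at set times. Pressor response compared with the mean baseline response and expressed as % inhibition.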

In assay [3] the target is T2, Angiotensin-converting enzyme (Rattus norvegicus). As to the kind of experiment: Evaluation of plasma inhibition of Angiotensin I converting enzyme activity in conscious rat 4 hour after oral administration at a dose of 10 mg/kg. Set-up: dose 10 mg/kg. It is filed as functional, organism-based.
For assay [4] the target is unchanged. As to the kind of experiment: Evaluation of plasma inhibition of Angiotensin I converting enzyme activity in conscious rat 6 hour after oral administration at a dose of 10 mg/kg. It counts as functional, organism-based. Details: dose 10 mg/kg. The method in brief:
as §1

For assay [5] the target is unchanged. As to the kind of experiment: Evaluation of plasma inhibition of Angiotensin I converting enzyme activity in conscious rat 1 hour after oral administration at a dose of 10 mg/kg. It is filed as functional, organism-based. Set-up: dose 10 mg/kg.

Consider `CC(C)[C@H](S)C(=O)NC1(C(=O)N[C@@H](Cc2ccc(O)cc2)C(=O)O)CC1`, for which, in assay [1], the IC50 was 15 nM. The inhibition in assay [2] was 17%.

`CC(C)[C@H](S)C(=O)NC1(C(=O)N[C@@H](Cc2ccc(F)cc2)C(=O)O)CCCC1` yielded an IC50 in assay [1] of 24 nM. Also, the inhibition in assay [2] came out at 28%.

`CC(C)[C@H](S)C(=O)NC1(C(=O)N[C@@H](CCc2ccccc2)C(=O)O)CCCC1` returned an IC50 in assay [1] of 30 nM. In addition, the inhibition in assay [2] came out at 75%.

Consider `CC(C)[C@H](S)C(=O)NC1(C(=O)N[C@@H](Cc2c[nH]c3ccccc23)C(=O)O)CCCC1`, for which the inhibition in assay [3] is 29%; in assay [4], 26%; in assay [2], 82%; in assay [5], 45%. This compound returned an IC50 in assay [1] of 10 nM.

In turn, `CC(C)[C@H](S)C(=O)NC(C)(C)C(=O)N[C@@H](Cc1ccc(O)cc1)C(=O)O` came in with a half-maximal inhibitory concentration (IC50) in assay [1] of 15 nM. In assay [2], this compound showed an inhibition of 67%.

Regarding `CC(C)[C@H](S)C(=O)NC1(C(=O)N[C@@H](Cc2ccsc2)C(=O)O)CCCC1`, in assay [1], the IC50 turned out to be 11 nM. The compound further yielded an inhibition in assay [2] of 71%.

With `CC(C)[C@H](S)C(=O)NC1(C(=O)N[C@@H](Cc2ccc(O)cc2)C(=O)O)CCOCC1`, in assay [1], it took 11 nM to reach half-maximal inhibition (IC50). This counts as double-digit nanomolar.

`CC(C)[C@H](S)C(=O)NC1(C(=O)N[C@@H](Cc2ccc(O)cc2)C(=O)O)CCCC1`: the inhibition in assay [3] turned out to be 36%; in assay [4], 15%; in assay [2] it was 68%; in assay [5], 48%. The compound further yielded an IC50 in assay [1] of 7 nM.

In assay [1], `CC(C)[C@H](S)C(=O)NC1(C(=O)N[C@@H](Cc2cccs2)C(=O)O)CCCC1` registered an IC50 of 18 nM. The inhibition in assay [2] came out at 29%.

In the case of `O=C(CS)NC1(C(=O)N[C@@H](Cc2ccc(O)cc2)C(=O)O)CCCC1`, the IC50 in assay [1] turned out to be 58 nM.

In turn, `CC(C)[C@H](S)C(=O)NC1(C(=O)N[C@@H](Cc2ccc(O)cc2)C(=O)O)Cc2ccccc2C1` displayed an IC50 in assay [1] of 26 nM. The compound also had an inhibition in assay [2] of 9%.

With `CC(C)[C@H](S)C(=O)NC1(C(=O)N[C@@H](Cc2ccccn2)C(=O)O)CCCC1`, in assay [1], the IC50 turned out to be 35 nM. The inhibition in assay [2] worked out at 17%.

Compound `O=C(O)[C@H](Cc1ccc(O)cc1)NC(=O)C1(NC(=O)[C@@H](S)Cc2ccccc2)CCCC1` showed a concentration for half-maximal inhibition (IC50) in assay [1] of 22 nM. The compound further had an inhibition in assay [2] of 17%.
